# High-throughput results deposited in PubChem BioAssay by several laboratories.
# CHOP UPR activ: apoptotic UPR (CHOP) activation | AID 449763 | CHO-CHOP luciferase reporter, luminescence; percent of tunicamycin response over DMSO baseline | 330,000 compounds, 0.34% hits | activation, % at 10 µM;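 active = at 10 µM dose, activation of 40% or more, normalized to positive control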;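 note: 100% = tunicamycin at 10 µg/mL and 0% = DMSO alone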
#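 Test system: CHO-CHOP cells, stable luciferase reporter of PERK-eIF2a-CHOP signalling | Quantity: 500 CHO-CHOP cells per well | Buffer or medium: F12 plus 10% serum | Compound dosing: 10 µM single point, 0.5% DMSO | Schedule: 6 h compound treatment, 37 °C | Signal: Luciferase luminescence | Control set: Tunicamycin high control, DMSO low control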
# XBP1 UPR activ: adaptive UPR (XBP1) activation; activation, % at 20 µM; 330,000 compounds, 0.33% hits; CHO-XBP1 luciferase reporter, IRE1-XBP1 UPR activation, luminescence; percent of tunicamycin response, DMSO as zero;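 active = versus positive control, 20 µM dose yields 30% or more activation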;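 note: 100% = tunicamycin at 10 µg/mL and 0% = DMSO only wells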
#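 Material: CHO cell line with stable XBP1 luciferase reporter; buffer or medium: F12 medium containing 10% fetal bovine serum; compound: single point, 20 µM final compound, 1% DMSO; incubation: 6 h treatment, 37 °C; measured by: glow luminescence from Steady-Glo reagent; evaluation: activation, % of tunicamycin; control set: tunicamycin high, DMSO low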
# Mdm2-MdmX inh: human Mdm2/MdmX binding inhibition. O15151+Q00987. SaOS-2 split-luciferase Mdm2/MdmX complementation, luminescence. inhibition, % at 8 µM. 330,000 compounds, 3% hits. AID 485346;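 active = inhibition of at least 50% at 8 µM in the primary screen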
# Exocytosis inh: blocks lytic granule exocytosis | 360,000 compounds, 0.66% hits | inhibition, % at 10 µM | TALL-104 LAMP-1 surface exposure, flow cytometry; cells stimulated with thapsigargin and PMA;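 active = inhibition above about 55%, limit read from the data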
# ABHD5 PLIN5 PPI: inhibitors of human ABHD5-perilipin-5 interaction. Q00G26+Q8WTS1. Split G. princeps luciferase complementation, luminescence, 4 h. inhibition, % at 4 µM. 360,000 compounds, 0.78% hits. AID 602281;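 active = inhibition above the mean inhibition across every tested compound plus 3 SD, cut at about 22% in these data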;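 note: 0% = DMSO only wells and the 100% control is not disclosed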
# Target sequence (Q00G26 whole entry, looked up): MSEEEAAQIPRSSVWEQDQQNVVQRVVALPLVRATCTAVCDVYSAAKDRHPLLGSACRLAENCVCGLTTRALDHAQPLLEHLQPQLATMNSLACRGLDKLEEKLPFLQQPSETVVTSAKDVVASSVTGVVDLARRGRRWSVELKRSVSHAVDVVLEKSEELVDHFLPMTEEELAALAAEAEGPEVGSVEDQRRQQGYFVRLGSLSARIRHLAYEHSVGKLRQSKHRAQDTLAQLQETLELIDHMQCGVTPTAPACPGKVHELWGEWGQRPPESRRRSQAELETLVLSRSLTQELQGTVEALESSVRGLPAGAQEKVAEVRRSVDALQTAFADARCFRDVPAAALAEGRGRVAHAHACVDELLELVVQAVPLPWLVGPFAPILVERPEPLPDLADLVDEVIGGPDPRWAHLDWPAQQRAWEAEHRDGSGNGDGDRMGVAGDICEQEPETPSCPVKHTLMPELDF
# Target sequence (Q8WTS1 whole entry, looked up): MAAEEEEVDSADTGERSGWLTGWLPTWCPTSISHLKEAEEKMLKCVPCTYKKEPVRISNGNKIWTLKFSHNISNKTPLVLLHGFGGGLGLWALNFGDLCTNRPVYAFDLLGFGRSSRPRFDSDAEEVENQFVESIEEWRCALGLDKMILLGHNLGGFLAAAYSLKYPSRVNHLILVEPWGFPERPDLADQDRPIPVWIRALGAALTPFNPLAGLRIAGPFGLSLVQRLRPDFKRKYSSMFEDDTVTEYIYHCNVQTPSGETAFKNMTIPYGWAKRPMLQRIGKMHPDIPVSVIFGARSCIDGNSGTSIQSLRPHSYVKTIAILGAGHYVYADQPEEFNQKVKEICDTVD
# Mdm2-MdmX conf: confirmation of human Mdm2/MdmX interaction inhibitors. shares compounds with Mdm2-MdmX inh. Mdm2-MdmX binding, luminescent assay. inhibition, % at 8 µM. 10,000 compounds, 55% hits. AID 489028; in the data active = inhibition above about 40%
# FLuc counter: full-length luciferase inhibition in Mdm2/MdmX counter-screen; shares compounds with Mdm2-MdmX inh; SaOS-2 full-length luciferase counterscreen, luminescence; inhibition, % at 8 µM; 6,200 compounds, 77% hits;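 active = mean inhibition at 8 µM reaching about 37%, which flags the compound as non-specific, limit read from the data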;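 note: p53-null SaOS-2 cells with luciferase driven by a doxycycline-inducible promoter; compound on cells about two nights before reading with doxycycline added after day one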
# Numbers without * were called inactive; nt = no result shown. Shown are actives, neighbours in structure and some others; about 4% of the full set was active somewhere.
SMILES,CHOP UPR activ,XBP1 UPR activ,Mdm2-MdmX inh,Exocytosis inh,ABHD5 PLIN5 PPI,Mdm2-MdmX conf,others
C=C1CCC2[C@](C)(CO)[C@H](O)CC[C@@]2(C)[C@@H]1C/C=C1\C(=O)OC[C@H]1O (stereo not given in full),-1,-2,69*,-2,6,63*,FLuc counter=27
Clc1ccc2c(c1)CCc1cccnc1C2=C1CCNCC1,-2,-3,61*,nt,nt,36,
COc1ccc(CNCCC(c2ccc(F)cc2)c2ccc(OC)cc2)cc1 (stereo not given),-1,-3,66*,8,13,43*,FLuc counter=82*
O=[N+]([O-])c1ccc(-c2nc(NCc3cccnc3)c3ccccc3n2)cc1,1,0,29,-5,6,nt,
CN1CCN(C(=O)c2ccc(COc3ccc(C(C)(C)C)cc3)o2)CC1,3,-1,17,7,-1,nt,
Cc1nc(NC(=O)c2ccc(-c3cc4ccccc4oc3=O)cc2)ccc1Br,1,0,76*,-3,2,29,FLuc counter=77*
CN(c1ccccc1)S(=O)(=O)c1ccc(NC(=O)c2ccccc2)cc1,-2,-3,25,20,-3,nt,
CC(C)OC(=O)C1CC=CCC1C(=O)Nc1ccc(Cl)cc1 (stereo not given),0,1,9,1,11,nt,
COc1ccc(NC(=O)CN2CCN(CC(=O)Nc3ccc(F)cc3)CC2)cc1Cl,-1,-2,0,4,0,nt,
Cc1ccc(-n2ncc3c(=O)n(-c4ccc(C)c(C)c4)c(C)nc32)cc1,1,1,0,-2,7,nt,
O=C(NCc1cccs1)c1cc2c(s1)CCCC2,5,3,-42,-3,-1,nt,
CC12CCC(C(=O)N3CCN(C(c4ccccc4)c4ccccc4)CC3)(OC1=O)C2(C)C (stereo not given),-1,2,-2,-4,-5,nt,
C=CC[C@@H](CC(=O)OC(C)(C)C)C(=O)OC[C@@H]1CCCN1C(=O)[C@@H](CC=C)CC(=O)N[C@H](CO)Cc1ccccc1,-1,-3,22,20,-2,nt,
Cc1c(Cl)c(C(F)(F)F)nn1CC(=O)NCc1ccco1,2,4,1,-2,5,nt,
Cn1nnnc1Sc1ncnc2scc(-c3ccc(F)cc3)c12,5,5,100*,-1,5,91*,FLuc counter=54*
O=C(COc1ncnc2scc(-c3ccc(F)cc3)c12)NCc1ccco1,-3,-4,20,1,10,nt,
O=C(NCCN1C(=O)S/C(=C\c2ccc(F)cc2)C1=O)c1cccc(S(=O)(=O)N2CCOCC2)c1,4,8,0,0,-7,nt,
COCCN(C(=O)c1c(C)noc1C)c1c(N)n(CC(C)C)c(=O)[nH]c1=O,2,0,10,0,5,nt,
Cc1cccc(NC(=O)c2nc[nH]c2C(=O)NCCN(CCNC(=O)c2[nH]cnc2C(=O)Nc2cccc(C)c2)CCNC(=O)c2[nH]cnc2C(=O)Nc2cccc(C)c2)c1,2,-1,86*,-3,-32,51*,FLuc counter=39*
Cc1ccc(C(=O)Nc2cc3ccccc3oc2=O)cc1,-8,-7,89*,-1,7,85*,FLuc counter=32
CS(=O)(=O)c1ccc(C(=O)OCC(=O)NC2CCS(=O)(=O)C2)cc1[N+](=O)[O-] (stereo not given),2,-2,16,2,6,nt,
CN(C)c1ccc2c(c1)OC(N)=C(C#N)C2c1cccc(F)c1 (stereo not given),-1,8,65*,7,4,62*,FLuc counter=97*
COc1ccc(OC)c(CCNC(=O)c2ccc3c(c2)N(Cc2ccccc2)CCS3)c1,-3,-4,29,10,-1,nt,
O=C(C1CCC1)N1CCc2cc(S(=O)(=O)NC3CCCC3)ccc21,0,1,19,1,-5,nt,
CC(C)c1ccccc1NC(=O)COC(=O)c1c2c(nc3ccccc13)CCN(Cc1ccccc1)C2,5,2,53*,0,-2,33,
CCC(=NCCc1c(C)[nH]c2ccc(C)cc12)C1=C(O)CC(c2ccccc2)CC1=O (stereo not given),2,8,67*,-3,-3,61*,FLuc counter=70*
